Measured values as given in ChEMBL document CHEMBL1123791, “3'-substituted 2',3'-dideoxynucleoside analogues as potential anti-HIV (HTLV-III/LAV) agents” (J Med Chem, 1987).
pEC50, pIC50: −log10 of the molar value.

Legend:
[1] = tested on: MT4; assay: Toxicity was determined by evaluation of cluster morphology and reclustering properties in mock infected MT-4 cells at 0.2 uM concentration; assay type: cell-based; settings: human, mt4, 0.2 µM
[2] = tested on: MT4; assay: Toxicity was determined by evaluation of cluster morphology and reclustering properties in mock infected MT-4 cells at 125 uM concentration; assay type: cell-based; settings: human, mt4, 125 µM
[3] = tested on: MT4; assay: Toxicity was determined by evaluation of cluster morphology and reclustering properties in mock infected MT-4 cells at 5 uM concentration; assay type: cell-based; settings: human, mt4, 5 µM
In short: (§1)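 Mock-infected MT4 cells were seeded at 2.5×10^5 cells/mL with compound at 125–0.00032 µM and cultured 5 days at 37 °C. Cluster morphology was scored microscopically, then cells were dispersed by pipetting and reclustering read after 4 h. Scoring: ++ >90%, + 10–40%, − <10% toxicity.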

[4] = tested on: MT4; assay: Protection was determined by evaluation of cluster morphology and reclustering properties in […] at 0.008 uM concentration.; assay type: functional, Homo sapiens
[5] = tested on: MT4; assay: Protection was determined by evaluation of cluster morphology and reclustering properties in […] MT-4 cells at 5 uM concentration.; assay type: functional, Homo sapiens
In short: (§2)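 MT4 cells infected with HIV (300 CCID50/well) were seeded at 2.5×10^5 cells/mL with compound at 125, 5, 0.2, 0.008 or 0.00032 µM and kept 5 days at 37 °C. Clusters were scored microscopically, dispersed by pipetting, and reclustering assessed after 4 h at 37 °C. Scoring: +++ >90% protection.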

[6] = tested on: ATH-8 cell line; assay: Protection of ATH8 cells against the cytopathic effect of HIV.; assay type: functional; settings: Homo sapiens, read-out: ED50 (the source's name)
[7] = tested on: ATH-8 cell line; assay: Required dose to reduce viability of normal uninfected ATH8 cells.; assay type: functional; settings: Homo sapiens, read-out: ID50 (the source's name)
[8] = tested on: MT4; assay: Protection was determined by evaluation of cluster morphology and reclustering properties in […] MT-4 cells at 0.2 uM concentration; assay type: functional, Homo sapiens
[9] = tested on: MT4; assay: Protection was determined by evaluation of cluster morphology and reclustering properties in […] MT-4 cells at 0.00032 uM concentration; assay type: functional, Homo sapiens; in short: as §2
[10] = tested on: MT4; assay: Protection was determined by evaluation of cluster morphology and reclustering properties in […] MT-4 cells at 5 uM concentration; Range is 10-40; assay type: functional, Homo sapiens; in short: as §2
[11] = tested on: MT4; assay: Protection was determined by evaluation of cluster morphology and reclustering properties in mock infected MT-4 cells at 125 uM concentration; assay type: functional, Homo sapiens; settings: in the assay text read “HIV infected” for “mock infected”; in short: as §2
[12] = tested on: MT4; assay: Toxicity was determined by evaluation of cluster morphology and reclustering properties in mock infected MT-4 cells at 125 uM concentration; Range is 10-40; assay type: cell-based; settings: human, mt4, 125 µM; in short: as §1
[13] = Therapeutic index (Ratio = ID50/ED50).
[14] = tested on: MT4; assay: Protection was determined by evaluation of cluster morphology and reclustering properties in […] MT-4 cells at 0.2 uM concentration; Range is 40-60; assay type: functional, Homo sapiens; in short: as §2
[15] = tested on: MT4; assay: Toxicity was determined by evaluation of cluster morphology and reclustering properties in mock infected MT-4 cells at 0.00032 uM concentration; assay type: cell-based; settings: human, mt4, 0.00032 µM; in short: as §1
[16] = tested on: MT4; assay: Toxicity was determined by evaluation of cluster morphology and reclustering properties in mock infected MT-4 cells at 0.008 uM concentration; assay type: cell-based; settings: human, mt4, 0.008 µM; in short: as §1

| SMILES | Toxicity [1] [%] | Toxicity [2] [%] | Toxicity [3] [%] | Protection [4] [%] | Protection [5] [%] | pEC50 [6] | pIC50 [7] | Protection [8] [%] | Protection [9] [%] | Protection [10] [%] | Protection [11] [%] | Toxicity [12] [%] | selectivity ratio [13] | Protection [14] [%] | Toxicity [15] [%] | Toxicity [16] [%] | Toxicity ([2]; 125 µM) [%] | Toxicity ([3]; 5 µM) [%] |
| --- | --- | --- | --- | --- | --- | --- | --- | --- | --- | --- | --- | --- | --- | --- | --- | --- | --- | --- |
| Cc1cn([C@H]2C[C@H](I)[C@@H](CO)O2)c(=O)[nH]c1=O | < 10 | > 90 | < 10 | <10 | <10 | < 3.30 | < 3.30 | <10 |  |  |  |  |  |  |  |  |  |  |
| CCc1cn([C@H]2C[C@H](N=[N+]=[N-])[C@@H](CO)O2)c(=O)[nH]c1=O | < 10 | > 90 | < 10 | <10 |  | < 4.00 | < 4.00 | <10 | <10 | 10 |  |  |  |  |  |  |  |  |
| Cc1cn([C@H]2C[C@@H](OS(C)(=O)=O)[C@@H](CO)O2)c(=O)[nH]c1=O | < 10 |  | < 10 |  | <10 | < 4.00 | < 4.00 | <10 |  |  | >90 | 10 |  |  |  |  |  |  |
| Nc1ncnc2c1ncn2[C@H]1C[C@H](F)[C@@H](CO)O1 | < 10 | < 10 | < 10 |  |  |  |  |  |  |  |  |  |  |  |  |  |  |  |
| Cc1cn([C@H]2C[C@H](OS(C)(=O)=O)[C@@H](CO)O2)c(=O)[nH]c1=O | < 10 | < 10 | < 10 |  |  | < 4.00 | < 4.00 | <10 |  | 10 | >90 |  |  |  |  |  |  |  |
| Nc1ccn([C@H]2C=C[C@@H](CO)O2)c(=O)n1 | < 10 | > 90 | < 10 | <10 | >90 | 6.52 | 4.52 |  |  |  |  |  | 100 | 40 |  |  |  |  |
| CCSC1CC(n2cc(C)c(=O)[nH]c2=O)OC1CO (configuration not stated) | < 10 | > 90 | < 10 | <10 |  | < 4.00 | 4.00 | <10 |  | 10 |  |  | < 1 |  |  |  |  |  |
| CNc1nc(=O)n(C2CC(N=[N+]=[N-])C(CO)O2)cc1C (configuration not stated) | < 10 | < 10 | < 10 |  |  | < 4.00 | < 4.00 | <10 |  | 10 | >90 |  |  |  |  |  |  |  |
| Cc1cn(C2CC(Cl)C(CO)O2)c(=O)[nH]c1=O (configuration not stated) | < 10 | > 90 | < 10 | <10 |  | < 3.30 | < 3.30 | <10 |  | 10 |  |  |  |  |  |  |  |  |
| O=c1ccn(C2CCC(CO)O2)c(=O)[nH]1 (configuration not stated) | < 10 | < 10 | < 10 |  | <10 | < 3.30 | < 3.30 | <10 |  |  | >90 |  |  |  |  |  |  |  |
| Cc1cn(C2CC(Br)C(CO)O2)c(=O)[nH]c1=O (configuration not stated) | < 10 | > 90 | < 10 | <10 |  | < 3.30 | 3.74 | <10 |  | 10 |  |  | < 0.4 |  |  |  |  |  |
| Nc1ncnc2c1ncn2[C@H]1C=C[C@@H](CO)O1 | < 10 | > 90 | < 10 |  | <10 | 4.40 | 4.28 | <10 |  |  | <10 |  | 1.3 |  | < 10 | < 10 |  |  |
| CCO[C@H]1C[C@H](n2cc(C)c(=O)[nH]c2=O)O[C@@H]1CO | < 10 | > 90 | < 10 | <10 |  | < 4.00 | < 4.00 | <10 |  | 10 |  |  |  |  |  |  |  |  |
| Cc1cn([C@H]2C[C@H](OCC(=O)[O-])[C@@H](CO)O2)c(=O)[nH]c1=O.[Na+] | < 10 | < 10 | < 10 |  | <10 | < 4.00 | < 4.00 | <10 |  |  | <10 |  |  |  |  |  |  |  |
| Cc1cn([C@H]2C[C@H](SC#N)[C@@H](CO)O2)c(=O)[nH]c1=O | < 10 | > 90 | < 10 | <10 |  | < 4.00 | < 4.00 | <10 |  | 10 |  |  |  |  |  |  |  |  |
| CCc1cn(C2CCC(CO)O2)c(=O)[nH]c1=O (configuration not stated) | < 10 | < 10 | < 10 | <10 | <10 |  |  | <10 |  |  | <10 |  |  |  |  | < 10 |  |  |
| O=c1ccn([C@H]2C=C[C@@H](CO)O2)c(=O)[nH]1 | < 10 | > 90 | < 10 | <10 | <10 | < 4.00 | 3.97 | <10 |  |  |  |  | < 1.1 |  |  |  |  |  |
| Cc1cn([C@H]2C[C@H](N=[N+]=[N-])[C@@H](CO)O2)c(=O)[nH]c1=O (stereo in doubt; 9k) [ZIDOVUDINE] | < 10 |  |  |  | <10 |  |  | <10 |  |  | <10 |  |  |  |  |  | < 10 | < 10 |
| Nc1ncnc2c1ncn2[C@H]1C[C@H](O)[C@@H](CO)O1 [DEOXYADENOSINE] | < 10 |  | < 10 |  | <10 | < 4.00 | < 4.00 | <10 |  |  | <10 | 10 |  |  |  |  |  |  |
| Nc1ccn([C@H]2CC[C@@H](CO)O2)c(=O)n1 [ZALCITABINE] | < 10 | > 90 | < 10 | <10 | >90 | 6.70 | 4.46 |  |  |  |  |  | 175 | 40 |  |  |  |  |
